Assay results published in ChEMBL document CHEMBL4038338 (J Med Chem, 2017).
The source made the active and inactive calls. The rule behind the calls is not given here.

Experiments:
[1] = biological target: T1, Calpain-1 catalytic subunit (Homo sapiens, UniProt P07384); experiment: Inhibition of human erythrocytes calpain-1 using Suc-Leu-Tyr-AMC as substrate by kinetic fluorescence assay
T1 sequence (P07384 whole entry): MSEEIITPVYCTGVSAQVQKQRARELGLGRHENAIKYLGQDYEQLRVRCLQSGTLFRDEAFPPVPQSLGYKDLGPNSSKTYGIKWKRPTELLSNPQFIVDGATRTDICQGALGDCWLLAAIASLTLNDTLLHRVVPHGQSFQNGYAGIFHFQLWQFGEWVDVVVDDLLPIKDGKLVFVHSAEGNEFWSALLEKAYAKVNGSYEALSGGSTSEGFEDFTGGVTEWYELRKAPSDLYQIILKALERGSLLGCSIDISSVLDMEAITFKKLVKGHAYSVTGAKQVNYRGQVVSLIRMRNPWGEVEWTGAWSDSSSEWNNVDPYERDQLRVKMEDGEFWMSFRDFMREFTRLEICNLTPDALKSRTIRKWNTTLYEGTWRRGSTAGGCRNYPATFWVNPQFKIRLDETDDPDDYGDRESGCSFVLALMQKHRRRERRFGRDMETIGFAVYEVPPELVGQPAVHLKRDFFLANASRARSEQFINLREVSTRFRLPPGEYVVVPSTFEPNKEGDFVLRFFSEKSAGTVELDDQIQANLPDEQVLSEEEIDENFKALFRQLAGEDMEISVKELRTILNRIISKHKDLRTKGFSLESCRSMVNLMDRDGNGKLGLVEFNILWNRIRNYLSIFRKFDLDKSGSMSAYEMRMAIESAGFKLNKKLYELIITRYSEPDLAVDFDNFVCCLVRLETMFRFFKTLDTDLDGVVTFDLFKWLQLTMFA

[2] = Selectivity ratio of Ki for human liver cathepsin B to Ki for human erythrocytes calpain-1
Homo sapiens [3] = species: Homo sapiens; experiment: Selectivity ratio of Ki for recombinant human procathepsin K expressed in Escherichia coli to Ki for human erythrocytes calpain-1
Method in brief: (§1)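 Ki ratios from kinetic fluorescence assays. Cathepsins B (0.25 nM), L (1 nM), K (3 nM) and S (0.5 nM) in MES buffer at pH 6.0. All at room temperature; Ki by Cheng-Prusoff.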

[4] = Selectivity ratio of Ki for human liver cathepsin L to Ki for human erythrocytes calpain-1
Homo sapiens [5] = species: Homo sapiens; experiment: Selectivity ratio of Ki for recombinant human cathepsin S expressed in Escherichia coli to Ki for human erythrocytes calpain-1; method in brief: as §1
[6] = biological target: T2, Calpain-1 catalytic subunit (Homo sapiens) (UniProt P07384); experiment: Inhibition of human erythrocytes calpain-1 using Suc-Leu-Tyr-AMC as substrate in presence of up to 10 mM glutathione by kinetic fluorescence assay
T2 sequence (whole entry): T1 sequence (P07384 whole entry)

[7] = Thiol reactivity using recombinant human full length 13C-labeled La antigen (100 to 324 residues) expressed in Escherichia coli BL21(DE3) by ALARM NMR

In the case of NC(=O)C(=O)[C@H](Cc1ccccc1)NC(=O)c1cccnc1-n1ccc(-c2ccccc2)n1, the Ki ([1]; read-out: Ki(app)) is reported as 10 nM.
In the case of CN1CCC(c2ccn(-c3ncccc3C(=O)NC(Cc3ccccc3)C(=O)C(N)=O)n2)CC1 (configuration not stated), the Ki ([1]; read-out: Ki) is reported as 146 nM, the “Ratio Ki” value [2] is reported as 2 and the Ratio Ki (Homo sapiens [3]) is reported as 1. The “Ratio Ki” value [4] was 2, the Ratio Ki (Homo sapiens [5]) was 89 and the inhibition [6] was “Active”. The Thiol reactivity [7] was “Metabolite not detected”.
For CCCCC(NC(=O)c1cccnc1-c1csc(-c2ccccc2)n1)C(=O)C(N)=O (configuration not stated), the Ki ([1]; read-out: Ki) was 122 nM, the “Ratio Ki” value [2] was 2 and the Ratio Ki (Homo sapiens [3]) was 1. For the same molecule, the “Ratio Ki” value [4] was 13, the Ratio Ki (Homo sapiens [5]) was 27 and the inhibition [6] was “Active”. For the same molecule, the Thiol reactivity [7] was “Metabolite not detected”.
For NC(=O)C(=O)C(Cc1ccccc1)NC(=O)c1cccnc1-n1cc(-c2ccccc2)cn1 (configuration not stated), the Ki ([1]; read-out: Ki) was 21 nM, the “Ratio Ki” value [2] was less than 1 and the Ratio Ki (Homo sapiens [3]) was 1. For the same molecule, the “Ratio Ki” value [4] was 12, the Ratio Ki (Homo sapiens [5]) was 14 and the inhibition [6] was “Active”. For the same molecule, the Thiol reactivity [7] was “Metabolite not detected”.
With NC(=O)C(=O)C(Cc1ccccc1)NC(=O)c1cccnc1-c1csc(-c2ccccc2)n1 (configuration not stated) the Ki ([1]; read-out: Ki) was 38 nM, the “Ratio Ki” value [2] was 39 and the Ratio Ki (Homo sapiens [3]) was 11. For the same molecule, the “Ratio Ki” value [4] was 139, the Ratio Ki (Homo sapiens [5]) was 310 and the inhibition [6] was “Active”. The Thiol reactivity [7] was “Metabolite not detected”.
With CCCCC(NC(=O)c1cccnc1-n1cc(-c2ccccc2)cn1)C(=O)C(N)=O (configuration not stated) the Ki ([1]; read-out: Ki) was 20 nM, the “Ratio Ki” value [2] was less than 1 and the Ratio Ki (Homo sapiens [3]) was less than 1. The “Ratio Ki” value [4] was 4, the Ratio Ki (Homo sapiens [5]) was 2 and the inhibition [6] was “Active”. For the same molecule, the Thiol reactivity [7] was “Metabolite not detected”.
In the case of NC(=O)C(=O)C(Cc1ccccc1)NC(=O)c1cccnc1-n1ccc(Cc2ccccc2)n1 (configuration not stated), the Ki ([1]; read-out: Ki) is reported as 38 nM, the “Ratio Ki” value [2] is reported as 9 and the Ratio Ki (Homo sapiens [3]) is reported as 9. The “Ratio Ki” value [4] was 50, the Ratio Ki (Homo sapiens [5]) was 75 and the inhibition [6] was “Active”. The Thiol reactivity [7] was “Metabolite not detected”.
With NC(=O)C(=O)C(Cc1ccccc1)NC(=O)c1cccnc1-c1nc(-c2ccccc2)cs1 (configuration not stated) the Ki ([1]; read-out: Ki) was 234 nM, the “Ratio Ki” value [2] was 10 and the Ratio Ki (Homo sapiens [3]) was 11. The “Ratio Ki” value [4] was 37, the Ratio Ki (Homo sapiens [5]) was 105 and the inhibition [6] was “Active”. The Thiol reactivity [7] was “Metabolite not detected”.
For NC(=O)C(=O)C(Cc1ccccc1)NC(=O)c1cccnc1-n1ccc(-c2ccc(CN3CCOCC3)cc2)n1 (configuration not stated), the Ki ([1]; read-out: Ki) was 41 nM, the “Ratio Ki” value [2] was less than 1 and the Ratio Ki (Homo sapiens [3]) was less than 1. The “Ratio Ki” value [4] was 5, the Ratio Ki (Homo sapiens [5]) was 240 and the inhibition [6] was “Active”. The Thiol reactivity [7] was “Metabolite not detected”.
With CC(C)(C)c1ccn(-c2ncccc2C(=O)NC(Cc2ccccc2)C(=O)C(N)=O)n1 (configuration not stated) the Ki ([1]; read-out: Ki) was 81 nM, the “Ratio Ki” value [2] was 16 and the Ratio Ki (Homo sapiens [3]) was 24. The “Ratio Ki” value [4] was 10, the Ratio Ki (Homo sapiens [5]) was 56 and the inhibition [6] was “Active”. The Thiol reactivity [7] was “Metabolite not detected”.
With NC(=O)C(=O)C(Cc1ccccc1)NC(=O)c1cccnc1-n1ccc(-c2ccc(Cl)cc2)n1 (configuration not stated) the Ki ([1]; read-out: Ki) was 88 nM, the “Ratio Ki” value [2] was 6 and the Ratio Ki (Homo sapiens [3]) was 9. For the same molecule, the “Ratio Ki” value [4] was 89, the Ratio Ki (Homo sapiens [5]) was greater than 300 and the inhibition [6] was “Active”. For the same molecule, the Thiol reactivity [7] was “Metabolite not detected”.
In the case of NC(=O)C(=O)C(Cc1ccccc1)NC(=O)c1cccnc1-n1ccc(C2CCCCC2)n1 (configuration not stated), the Ki ([1]; read-out: Ki) is reported as 56 nM, the “Ratio Ki” value [2] is reported as 9 and the Ratio Ki (Homo sapiens [3]) is reported as 10. For the same molecule, the “Ratio Ki” value [4] was 33, the Ratio Ki (Homo sapiens [5]) was 92 and the inhibition [6] was “Active”. For the same molecule, the Thiol reactivity [7] was “Metabolite not detected”.
With NC(=O)C(=O)C(Cc1ccccc1)NC(=O)c1ccccc1-c1csc(-c2ccccc2)n1 (configuration not stated) the Ki ([1]; read-out: Ki) was 82 nM, the “Ratio Ki” value [2] was 23 and the Ratio Ki (Homo sapiens [3]) was less than 1. The “Ratio Ki” value [4] was 116, the Ratio Ki (Homo sapiens [5]) was 186 and the inhibition [6] was “Active”. For the same molecule, the Thiol reactivity [7] was “Metabolite not detected”.
For NC(=O)C(=O)C(Cc1ccccc1)NC(=O)c1cccnc1-n1cnc(-c2ccccc2)c1 (configuration not stated), the Ki ([1]; read-out: Ki) was 45 nM, the “Ratio Ki” value [2] was less than 1 and the Ratio Ki (Homo sapiens [3]) was less than 1. For the same molecule, the “Ratio Ki” value [4] was 23, the Ratio Ki (Homo sapiens [5]) was 54 and the inhibition [6] was “Active”. For the same molecule, the Thiol reactivity [7] was “Metabolite not detected”.
In the case of NC(=O)C(=O)C(Cc1ccccc1)NC(=O)c1cccnc1-n1cc2c(n1)CCCC2 (configuration not stated), the Ki ([1]; read-out: Ki) is reported as 101 nM, the “Ratio Ki” value [2] is reported as 2 and the Ratio Ki (Homo sapiens [3]) is reported as 2. The “Ratio Ki” value [4] was 45, the Ratio Ki (Homo sapiens [5]) was 10 and the inhibition [6] was “Active”. For the same molecule, the Thiol reactivity [7] was “Metabolite not detected”.
For CCCCC(NC(=O)c1cccnc1-n1cnc(-c2ccccc2)c1)C(=O)C(N)=O (configuration not stated), the Ki ([1]; read-out: Ki) was 38 nM, the “Ratio Ki” value [2] was less than 1 and the Ratio Ki (Homo sapiens [3]) was less than 1. For the same molecule, the “Ratio Ki” value [4] was 22, the Ratio Ki (Homo sapiens [5]) was 22 and the inhibition [6] was “Active”. For the same molecule, the Thiol reactivity [7] was “Metabolite not detected”.
In the case of NC(=O)C(=O)C(Cc1ccccc1)NC(=O)c1ccccc1-n1ccc(-c2ccccc2)n1 (configuration not stated), the Ki ([1]; read-out: Ki) is reported as 43 nM, the “Ratio Ki” value [2] is reported as 7 and the Ratio Ki (Homo sapiens [3]) is reported as 1. For the same molecule, the “Ratio Ki” value [4] was 38, the Ratio Ki (Homo sapiens [5]) was 82 and the inhibition [6] was “Active”. For the same molecule, the Thiol reactivity [7] was “Metabolite not detected”.
For NC(=O)C(=O)C(Cc1ccccc1)NC(=O)c1cccnc1-n1cccn1 (configuration not stated), the Ki ([1]; read-out: Ki) was 164 nM, the “Ratio Ki” value [2] was 1 and the Ratio Ki (Homo sapiens [3]) was 3. The “Ratio Ki” value [4] was 20, the Ratio Ki (Homo sapiens [5]) was 21 and the inhibition [6] was “Active”. For the same molecule, the Thiol reactivity [7] was “Metabolite not detected”.
With NC(=O)C(=O)C(Cc1ccccc1)NC(=O)c1cccnc1-c1coc(-c2ccccc2)n1 (configuration not stated) the Ki ([1]; read-out: Ki) was 177 nM, the “Ratio Ki” value [2] was 11 and the Ratio Ki (Homo sapiens [3]) was 20. For the same molecule, the “Ratio Ki” value [4] was 29, the Ratio Ki (Homo sapiens [5]) was 127 and the inhibition [6] was “Active”. For the same molecule, the Thiol reactivity [7] was “Metabolite not detected”.
With CCCCC(NC(=O)c1cccnc1-n1ccc(-c2ccccc2)n1)C(=O)C(N)=O (configuration not stated) the Ki ([1]; read-out: Ki) was 32 nM, the “Ratio Ki” value [2] was 1 and the Ratio Ki (Homo sapiens [3]) was 2. For the same molecule, the “Ratio Ki” value [4] was 25, the Ratio Ki (Homo sapiens [5]) was 61 and the inhibition [6] was “Active”. For the same molecule, the Thiol reactivity [7] was “Metabolite not detected”.
For NC(=O)C(=O)C(Cc1ccccc1)NC(=O)c1cccnc1-n1ccc(C2CC2)n1 (configuration not stated), the Ki ([1]; read-out: Ki) was 94 nM, the “Ratio Ki” value [2] was 4 and the Ratio Ki (Homo sapiens [3]) was 7. The “Ratio Ki” value [4] was 34, the Ratio Ki (Homo sapiens [5]) was 50 and the inhibition [6] was “Active”. The Thiol reactivity [7] was “Metabolite not detected”.
For NC(=O)C(=O)C(Cc1ccccc1)NC(=O)c1cccnc1-n1ccc(C2CCOCC2)n1 (configuration not stated), the Ki ([1]; read-out: Ki) was 48 nM, the “Ratio Ki” value [2] was 14 and the Ratio Ki (Homo sapiens [3]) was 13. The “Ratio Ki” value [4] was 56, the Ratio Ki (Homo sapiens [5]) was 147 and the inhibition [6] was “Active”. The Thiol reactivity [7] was “Metabolite not detected”.
With NC(=O)C(=O)C(Cc1ccccc1)NC(=O)c1cccnc1-n1ccc(-c2ccc(C(F)(F)F)cc2)n1 (configuration not stated) the Ki ([1]; read-out: Ki) was 72 nM, the “Ratio Ki” value [2] was 11 and the Ratio Ki (Homo sapiens [3]) was 22. The “Ratio Ki” value [4] was 210, the Ratio Ki (Homo sapiens [5]) was 87 and the inhibition [6] was “Active”. For the same molecule, the Thiol reactivity [7] was “Metabolite not detected”.
With COc1ccc(-c2ccn(-c3ncccc3C(=O)NC(Cc3ccccc3)C(=O)C(N)=O)n2)cc1 (configuration not stated) the Ki ([1]; read-out: Ki) was 83 nM, the “Ratio Ki” value [2] was 11 and the Ratio Ki (Homo sapiens [3]) was 17. For the same molecule, the “Ratio Ki” value [4] was 81, the Ratio Ki (Homo sapiens [5]) was greater than 500 and the inhibition [6] was “Active”. The Thiol reactivity [7] was “Metabolite not detected”.
